# Data reported in ChEMBL document CHEMBL2046277, “Design, synthesis and biological evaluation of β-carboline derivatives as novel inhibitors targeting B-Raf kinase” (Bioorg Med Chem Lett, 2012).
# Target: Serine/threonine-protein kinase B-raf (Homo sapiens, UniProt P15056)
# Assay: Inhibition of human wild type B-Raf kinase assessed as change in ATP consumption by luciferase-luiferin-coupled chemiluminescent assay
# Outline: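 Wild-type B-Raf enzyme pre-incubated with compound 30 min at 30 °C, then ATP plus unactivated MEK1 substrate added and reacted 1 h at 30 °C. ADP-Glo reagent 40 min at 27 °C, then kinase detection reagent 30 min at 27 °C, luminescence read. IC50 fitted from inhibition rates; mean of two experiments.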
# Serine/threonine-protein kinase B-raf, sequence (P15056 whole entry): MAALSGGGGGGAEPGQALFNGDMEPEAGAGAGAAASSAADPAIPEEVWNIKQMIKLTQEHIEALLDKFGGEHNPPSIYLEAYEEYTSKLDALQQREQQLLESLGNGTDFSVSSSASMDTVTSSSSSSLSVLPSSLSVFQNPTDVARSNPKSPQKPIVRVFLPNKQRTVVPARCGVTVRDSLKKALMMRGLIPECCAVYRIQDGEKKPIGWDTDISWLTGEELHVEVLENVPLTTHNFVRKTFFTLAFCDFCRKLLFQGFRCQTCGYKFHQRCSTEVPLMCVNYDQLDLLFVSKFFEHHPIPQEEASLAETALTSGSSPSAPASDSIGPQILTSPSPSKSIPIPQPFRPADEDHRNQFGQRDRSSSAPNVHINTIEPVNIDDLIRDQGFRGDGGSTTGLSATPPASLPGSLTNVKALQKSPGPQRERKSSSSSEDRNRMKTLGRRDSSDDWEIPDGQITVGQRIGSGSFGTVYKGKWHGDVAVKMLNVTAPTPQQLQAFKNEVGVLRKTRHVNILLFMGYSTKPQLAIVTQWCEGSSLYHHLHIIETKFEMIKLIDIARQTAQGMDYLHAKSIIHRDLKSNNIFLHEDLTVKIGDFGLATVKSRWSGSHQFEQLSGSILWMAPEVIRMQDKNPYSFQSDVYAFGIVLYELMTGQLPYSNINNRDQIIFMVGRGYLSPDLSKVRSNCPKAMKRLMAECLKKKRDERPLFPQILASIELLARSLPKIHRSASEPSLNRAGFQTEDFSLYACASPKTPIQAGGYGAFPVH
row,Structure (SMILES),IC50
1,NC(=O)c1nccc2c1[nH]c1ccc(S(=O)(=O)NC3CC3)cc12,9.07 µM
2,NC(=O)c1nccc2c1[nH]c1ccc(S(=O)(=O)Nc3ccccc3)cc12,2.74 µM
3,Cc1ccc(NS(=O)(=O)c2ccc3[nH]c4c(C(N)=O)nccc4c3c2)cc1,20.5 µM
4,NC(=O)c1nccc2c1[nH]c1ccc(S(=O)(=O)Nc3ccc(F)cc3)cc12,8.89 µM
5,NC(=O)c1nccc2c1[nH]c1ccc(S(=O)(=O)Nc3ccccn3)cc12,3.76 µM
6,NC(=O)c1nccc2c1[nH]c1ccc(S(=O)(=O)Nc3nccs3)cc12,7.48 µM
7,NC(=O)c1nccc2c1[nH]c1ccc(S(N)(=O)=O)cc12,2.12 µM
8,NS(=O)(=O)c1ccc2[nH]c3cnccc3c2c1,2.49 µM
9,CC(=O)NS(=O)(=O)c1ccc2[nH]c3cnccc3c2c1,59.1 µM

# More lines, now with the values ahead:
row,IC50,Structure (SMILES)
1,28.5 µM,CCCNS(=O)(=O)c1ccc2[nH]c3c(C(N)=O)nccc3c2c1
2,2.81 µM,CCN(CC)CCCNS(=O)(=O)c1ccc2[nH]c3c(C(N)=O)nccc3c2c1
3,20.5 µM,NC(=O)c1nccc2c1[nH]c1ccc(S(=O)(=O)NCCCO)cc12
4,22 µM,CC(O)CNS(=O)(=O)c1ccc2[nH]c3c(C(N)=O)nccc3c2c1 (stereo not drawn)
5,1.62 µM,CN(C)CCCNS(=O)(=O)c1ccc2[nH]c3c(C(N)=O)nccc3c2c1
6,91.5 µM,COC(CNS(=O)(=O)c1ccc2[nH]c3c(C(N)=O)nccc3c2c1)OC
7,45.1 µM,NC(=O)c1nccc2c1[nH]c1ccc(S(=O)(=O)NCC(O)CO)cc12 (stereo not drawn)
8,23.7 µM,NC(=O)c1nccc2c1[nH]c1ccc(S(=O)(=O)NCCO)cc12
9,22.7 µM,COCCCNS(=O)(=O)c1ccc2[nH]c3c(C(N)=O)nccc3c2c1
